Assay results taken from ChEMBL document CHEMBL1687687, “Identification of a New Series of STAT3 Inhibitors by Virtual Screening” (ACS Med Chem Lett, 2010).
Calls of active or inactive are those of the source. No cut-off for these calls is given here.

Columns and labels:
[1] = biological target: T1, Signal transducer and activator of transcription 3 (Homo sapiens, UniProt P40763); experiment: Inhibition of STAT3 transcriptional activity in human HeLa cells at 100 uM by luciferase reporter gene assay; format: cell-based
Method in brief: (§1)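 STAT3-dependent luciferase reporter gene assay in HeLa cells. Activity is reported as percent inhibition at a single 100 μM concentration, or as an IC50.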

[2] = biological target: T1, Signal transducer and activator of transcription 3; experiment: Inhibition of STAT3 transcriptional activity in human HeLa cells by luciferase reporter gene assay; format: cell-based; method in brief: as §1
[3] = biological target: T1, Signal transducer and activator of transcription 3; experiment: Inhibition of STAT3 dimerization transfected in HEK293 cells at 100 uM after 24 hrs followed by 1 hr stimulation with 50 ng/ml IL-6 by FRET assay; format: cell-based; settings: 10 uM, in the assay text read “at 10 uM” for “at 100 uM”
Method in brief: (§2)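 Cell-based FRET dimerization read-out in HEK293 cells co-expressing STAT3-CFP and STAT3-YFP. Cells were pretreated with compound before IL-6 stimulation, and the FRET signal from the STAT3–STAT3 interaction was measured. Values are given as percent inhibition of the signal.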

[4] = biological target: T1, Signal transducer and activator of transcription 3; experiment: Inhibition of STAT3 dimerization transfected in HEK293 cells at 50 uM after 24 hrs followed by 1 hr stimulation with 50 ng/ml IL-6 by FRET assay; format: cell-based; method in brief: as §2
SCC-3 = experiment: Antitumor activity against human SCC-3 cells xenografted in BALB/cA-v/v nude mouse assessed as decrease in tumor volume at 160 mg/kg, po QD for 4 days measured on 4th day relative to control; format: functional; design: scale not given: the % may be the effect or the level left
Method in brief: (§3)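 Human SCC-3 lymphoma cells implanted subcutaneously in nude mice. Compound given by oral gavage at 160 mg/kg once daily for 4 days. Tumour growth was assessed on day 4 against untreated controls, with significance taken at p < 0.05. Body weight and signs of toxicity were monitored over the same period.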

MDA-MB-453 = experiment: Induction of apoptosis in human MDA-MB-453 cells assessed as increase in caspase3/7 activity at 1-100 uM by fluorescence assay; format: functional, cell-based
MDA-MB-468 = experiment: Induction of apoptosis in human MDA-MB-468 cells assessed as increase in caspase3/7 activity at 1-100 uM by fluorescence assay; format: functional, cell-based
[5] = biological target: T1, Signal transducer and activator of transcription 3; experiment: Inhibition of STAT3 in human MDA-MB-468 cells assessed as reduction in cyclin D1 expression at 50 uM by Western blotting; format: cell-based
Method in brief: (§4)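 MDA-MB-468 breast cancer cells were treated with compound at a series of concentrations. Cell lysates were analysed by Western blotting for c-myc, cyclin D1 and survivin, with STAT3 Tyr705 phosphorylation probed alongside.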

[6] = biological target: T1, Signal transducer and activator of transcription 3; experiment: Inhibition of STAT3 in human MDA-MB-468 cells assessed as reduction in cyclin D1 expression at 20 uM by Western blotting; format: cell-based; method in brief: as §4
[7] = biological target: T1, Signal transducer and activator of transcription 3; experiment: Inhibition of STAT3 in human MDA-MB-468 cells assessed as reduction in c-myc expression at 20 uM by Western blotting; format: cell-based; method in brief: as §4
[8] = biological target: T1, Signal transducer and activator of transcription 3; experiment: Inhibition of STAT3 in human MDA-MB-468 cells assessed as reduction in survivin expression at 20 uM by Western blotting; format: cell-based; method in brief: as §4
[9] = biological target: T2, Signal transducer and activator of transcription 5A (Homo sapiens) (UniProt P42229); experiment: Inhibition of STAT5a DNA binding activity in IL-6 stimulated human MDA-MB-468 cells at 50 uM by transcription factor ELISA; format: cell-based
T2 sequence (whole entry): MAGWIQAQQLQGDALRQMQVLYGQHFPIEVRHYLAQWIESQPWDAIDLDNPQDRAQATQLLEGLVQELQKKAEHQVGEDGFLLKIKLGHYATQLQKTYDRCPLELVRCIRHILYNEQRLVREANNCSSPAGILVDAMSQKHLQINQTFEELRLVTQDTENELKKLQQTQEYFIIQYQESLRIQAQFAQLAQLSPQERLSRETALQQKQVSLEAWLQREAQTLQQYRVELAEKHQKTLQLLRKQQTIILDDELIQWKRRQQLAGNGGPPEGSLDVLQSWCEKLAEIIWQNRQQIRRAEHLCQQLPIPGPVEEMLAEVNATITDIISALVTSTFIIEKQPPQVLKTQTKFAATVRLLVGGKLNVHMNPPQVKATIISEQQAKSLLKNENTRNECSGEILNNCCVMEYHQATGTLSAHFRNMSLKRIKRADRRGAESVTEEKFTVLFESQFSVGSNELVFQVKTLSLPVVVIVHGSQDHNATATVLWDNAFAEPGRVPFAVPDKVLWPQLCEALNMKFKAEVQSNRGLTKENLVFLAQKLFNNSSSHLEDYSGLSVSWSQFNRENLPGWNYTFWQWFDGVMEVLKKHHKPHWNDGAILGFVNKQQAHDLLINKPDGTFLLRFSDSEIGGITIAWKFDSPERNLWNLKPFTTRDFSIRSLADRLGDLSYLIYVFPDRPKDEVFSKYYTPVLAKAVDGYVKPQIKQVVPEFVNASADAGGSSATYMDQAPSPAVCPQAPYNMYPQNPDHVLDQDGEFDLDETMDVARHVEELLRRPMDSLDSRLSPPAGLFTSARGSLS

[10] = biological target: T3, Signal transducer and activator of transcription 5B (Homo sapiens) (UniProt P51692); experiment: Inhibition of STAT5b DNA binding activity in IL-6 stimulated human MDA-MB-468 cells at 50 uM by transcription factor ELISA; format: cell-based
T3 sequence (whole entry): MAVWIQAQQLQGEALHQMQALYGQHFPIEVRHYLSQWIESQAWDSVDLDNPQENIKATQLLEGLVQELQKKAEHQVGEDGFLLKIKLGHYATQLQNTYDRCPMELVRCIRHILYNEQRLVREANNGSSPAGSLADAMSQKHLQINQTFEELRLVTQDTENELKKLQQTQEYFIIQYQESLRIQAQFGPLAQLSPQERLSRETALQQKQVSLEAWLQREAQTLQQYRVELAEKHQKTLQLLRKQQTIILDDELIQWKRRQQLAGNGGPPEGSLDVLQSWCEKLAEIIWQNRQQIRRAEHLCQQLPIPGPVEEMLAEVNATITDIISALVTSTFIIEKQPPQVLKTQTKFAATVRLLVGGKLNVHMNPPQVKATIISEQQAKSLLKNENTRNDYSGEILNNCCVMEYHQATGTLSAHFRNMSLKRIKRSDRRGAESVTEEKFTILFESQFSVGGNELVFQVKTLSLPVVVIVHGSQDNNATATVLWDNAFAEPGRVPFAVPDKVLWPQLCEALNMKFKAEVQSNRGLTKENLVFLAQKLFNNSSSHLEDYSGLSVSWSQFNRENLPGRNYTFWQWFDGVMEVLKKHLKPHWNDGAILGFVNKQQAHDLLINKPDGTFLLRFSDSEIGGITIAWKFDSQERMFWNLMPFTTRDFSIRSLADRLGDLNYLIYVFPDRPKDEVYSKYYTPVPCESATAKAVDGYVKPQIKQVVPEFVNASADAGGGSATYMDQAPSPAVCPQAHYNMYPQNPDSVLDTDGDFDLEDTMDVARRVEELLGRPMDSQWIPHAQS

[11] = biological target: T1, Signal transducer and activator of transcription 3; experiment: Inhibition of STAT3 in human MDA-MB-468 cells assessed as reduction in survivin expression at 50 uM by Western blotting; format: cell-based; method in brief: as §4
[12] = biological target: T1, Signal transducer and activator of transcription 3; experiment: Inhibition of STAT3 DNA binding activity in IL-6 stimulated human MDA-MB-468 cells at 50 uM by transcription factor ELISA; format: cell-based
Mus musculus [13] = organism: Mus musculus; experiment: Toxicity in BALB/cA-v/v nude mouse assessed as mortality; format: organism-based; settings: in vivo
[14] = biological target: T1, Signal transducer and activator of transcription 3; experiment: Inhibition of STAT3 in human MDA-MB-468 cells assessed as reduction in c-myc expression at 50 uM by Western blotting; format: cell-based; method in brief: as §4
[15] = biological target: T4, Signal transducer and activator of transcription 1-alpha/beta (Homo sapiens) (UniProt P42224); experiment: Inhibition of STAT1 DNA binding activity in IL-6 stimulated human MDA-MB-468 cells at 50 uM by transcription factor ELISA; format: cell-based
T4 sequence (whole entry): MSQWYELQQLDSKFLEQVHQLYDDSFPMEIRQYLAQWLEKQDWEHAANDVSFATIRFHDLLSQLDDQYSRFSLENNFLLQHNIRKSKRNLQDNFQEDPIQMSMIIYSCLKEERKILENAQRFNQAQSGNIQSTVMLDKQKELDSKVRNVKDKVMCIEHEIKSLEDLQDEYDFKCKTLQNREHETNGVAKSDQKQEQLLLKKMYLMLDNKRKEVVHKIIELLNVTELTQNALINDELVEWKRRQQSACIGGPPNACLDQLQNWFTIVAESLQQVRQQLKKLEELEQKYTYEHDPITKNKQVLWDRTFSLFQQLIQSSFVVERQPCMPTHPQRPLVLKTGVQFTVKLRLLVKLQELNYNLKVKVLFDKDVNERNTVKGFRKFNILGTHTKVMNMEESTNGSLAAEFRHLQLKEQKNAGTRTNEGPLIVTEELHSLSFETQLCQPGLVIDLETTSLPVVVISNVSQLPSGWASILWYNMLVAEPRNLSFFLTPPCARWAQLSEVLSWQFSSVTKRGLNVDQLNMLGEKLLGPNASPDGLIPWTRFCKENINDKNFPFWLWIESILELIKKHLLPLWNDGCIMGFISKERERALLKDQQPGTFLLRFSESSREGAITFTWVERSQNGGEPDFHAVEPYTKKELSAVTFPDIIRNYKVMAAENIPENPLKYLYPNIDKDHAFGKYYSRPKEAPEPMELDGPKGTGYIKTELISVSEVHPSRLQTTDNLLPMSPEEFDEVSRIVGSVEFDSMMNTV

[16] = biological target: T1, Signal transducer and activator of transcription 3; experiment: Inhibition of STAT3 in human MDA-MB-468 cells assessed as reduction in c-myc expression at 10 uM by Western blotting; format: cell-based; method in brief: as §4
[17] = biological target: T1, Signal transducer and activator of transcription 3; experiment: Inhibition of STAT3 in IL-6 stimulated human MDA-MB-468 cells assessed as reduction in amplification of c-myc promoter by CHIP assay; format: cell-based
Method in brief: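 Chromatin immunoprecipitation in compound-treated MDA-MB-468 breast cancer cells. STAT3 occupancy of the c-myc promoter was judged by amplification of the c-myc promoter from the immunoprecipitate.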

Mus musculus [18] = organism: Mus musculus; experiment: Toxicity in BALB/cA-v/v nude mouse assessed as increase in body weight relative to control; format: organism-based; settings: in vivo; method in brief: as §3
[19] = biological target: T1, Signal transducer and activator of transcription 3; experiment: Inhibition of STAT3 in human MDA-MB-468 cells assessed as reduction in cyclin D1 expression at 10 uM by Western blotting; format: cell-based; method in brief: as §4
[20] = Plasma concentration in CD1(ICR) mouse at 160 mg/kg, po after 8 hrs by LC-MS analysis; format: ADME, organism-based; design: dose 160 mg/kg, route oral
[21] = biological target: T1, Signal transducer and activator of transcription 3; experiment: Inhibition of STAT3 in human MDA-MB-468 cells assessed as reduction in survivin expression at 10 uM by Western blotting; format: cell-based; method in brief: as §4

T1 sequence (P40763 whole entry): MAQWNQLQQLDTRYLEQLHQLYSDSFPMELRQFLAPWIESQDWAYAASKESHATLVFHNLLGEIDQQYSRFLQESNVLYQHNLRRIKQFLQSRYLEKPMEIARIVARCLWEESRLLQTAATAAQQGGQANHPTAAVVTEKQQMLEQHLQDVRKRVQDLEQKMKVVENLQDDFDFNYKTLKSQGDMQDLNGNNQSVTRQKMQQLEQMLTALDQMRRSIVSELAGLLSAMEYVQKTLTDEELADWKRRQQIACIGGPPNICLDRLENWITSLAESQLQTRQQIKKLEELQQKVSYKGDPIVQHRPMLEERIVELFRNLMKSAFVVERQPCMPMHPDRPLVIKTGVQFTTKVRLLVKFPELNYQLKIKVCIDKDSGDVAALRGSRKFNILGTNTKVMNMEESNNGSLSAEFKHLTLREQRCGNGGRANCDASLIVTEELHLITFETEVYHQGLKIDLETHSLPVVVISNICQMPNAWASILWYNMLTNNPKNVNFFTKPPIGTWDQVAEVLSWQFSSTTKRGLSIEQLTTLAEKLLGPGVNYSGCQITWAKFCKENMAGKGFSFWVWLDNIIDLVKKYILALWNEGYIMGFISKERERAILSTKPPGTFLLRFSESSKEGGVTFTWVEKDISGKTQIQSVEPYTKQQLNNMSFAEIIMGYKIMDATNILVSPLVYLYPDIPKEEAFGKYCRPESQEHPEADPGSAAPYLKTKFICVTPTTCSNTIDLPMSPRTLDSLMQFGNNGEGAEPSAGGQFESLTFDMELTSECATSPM

| inhibition [1] | IC50 [2] | inhibition [3] | inhibition [4] | SMILES | also measured |
| --- | --- | --- | --- | --- | --- |
| 121% | 55 µM | 14% | 70% | O=C(Nc1nnc(-c2ccco2)o1)c1cc(-c2cccc3ccccc23)nc2ccccc12 | – |
| 33% | – | – | – | CCc1nnc(NC(=O)c2cc(-c3ccccc3)nc3ccccc23)o1 | – |
| -7% | – | – | – | O=C(Nc1nnc(-c2ccco2)o1)c1cc(N2CCCCC2)nc2ccccc12 | – |
| 5% | – | – | – | O=C(Nc1nnc(-c2ccco2)o1)c1cc(-c2ccccn2)nc2ccccc12 | – |
| 43% | – | – | – | O=C(Nc1nnc(-c2ccco2)o1)c1cc(Cl)nc2ccccc12 | – |

Further lines, the compound ahead of its results:

| SMILES | inhibition [1] | IC50 [2] | inhibition [3] | inhibition [4] | also measured |
| --- | --- | --- | --- | --- | --- |
| O=C(Nc1nnc(-c2ccccc2)o1)c1cc(-c2ccccc2)nc2ccccc12 | 105% | 66 µM | 43% | 60% | – |
| O=C(Nc1nnc(-c2ccco2)o1)c1cc(-c2ccccc2)nc2ccccc12 | 99% | 74 µM | 9% | 62% | Activity (SCC-3): 40%; Activity (MDA-MB-453): inactive; Activity (MDA-MB-468): Active; inhibition [5]: Active; inhibition [6]: Active; inhibition [7]: Active; inhibition [8]: Active; inhibition [9]: inactive; inhibition [10]: inactive; inhibition [11]: Active; inhibition [12]: Active; Activity (Mus musculus [13]): Non-toxic; inhibition [14]: Active; inhibition [15]: inactive; inhibition [16]: Active; inhibition [17]: Active; Activity (Mus musculus [18]): Non-toxic; inhibition [19]: Active; concentration at 8 h [20]: > 260 µM; inhibition [21]: Active |
| O=C(Nc1nnc(Cc2ccccc2)o1)c1cc(-c2ccccc2)nc2ccccc12 | 82% | 75 µM | 25% | 61% | – |
| O=C(Nc1nnc(-c2ccco2)o1)c1cc(-c2cccnc2)nc2ccccc12 | 12% | – | – | – | – |
